The target of assay [1] is T1, Adenosine receptor A3 (Homo sapiens, UniProt P0DMS8).
T1 sequence (P0DMS8 whole entry): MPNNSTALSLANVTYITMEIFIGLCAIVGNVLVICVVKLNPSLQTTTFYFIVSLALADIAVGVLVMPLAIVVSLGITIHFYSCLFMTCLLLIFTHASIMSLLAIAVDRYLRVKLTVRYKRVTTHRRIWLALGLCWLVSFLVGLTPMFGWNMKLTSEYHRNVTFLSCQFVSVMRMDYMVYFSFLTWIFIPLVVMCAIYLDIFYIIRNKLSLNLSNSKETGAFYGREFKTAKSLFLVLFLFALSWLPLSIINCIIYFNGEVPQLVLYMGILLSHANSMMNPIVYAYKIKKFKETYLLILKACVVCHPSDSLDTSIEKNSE
In words: Inhibition of (10 uM) forskolin-mediated cAMP production in CHO cells expressing human Adenosine A3 receptor. The class given is functional, cell-based.

Assay [2] deals with T2, Adenosine receptor A2a (Homo sapiens, UniProt P29274). The assay is described as follows: Displacement of [3H]CGS-21680 binding to Adenosine A2 receptor expressed in CHO cells. The class given is cell-based. (Displacement assays read how much labelled ligand stays bound in the presence of the test substance.)
T2 sequence (P29274 whole entry): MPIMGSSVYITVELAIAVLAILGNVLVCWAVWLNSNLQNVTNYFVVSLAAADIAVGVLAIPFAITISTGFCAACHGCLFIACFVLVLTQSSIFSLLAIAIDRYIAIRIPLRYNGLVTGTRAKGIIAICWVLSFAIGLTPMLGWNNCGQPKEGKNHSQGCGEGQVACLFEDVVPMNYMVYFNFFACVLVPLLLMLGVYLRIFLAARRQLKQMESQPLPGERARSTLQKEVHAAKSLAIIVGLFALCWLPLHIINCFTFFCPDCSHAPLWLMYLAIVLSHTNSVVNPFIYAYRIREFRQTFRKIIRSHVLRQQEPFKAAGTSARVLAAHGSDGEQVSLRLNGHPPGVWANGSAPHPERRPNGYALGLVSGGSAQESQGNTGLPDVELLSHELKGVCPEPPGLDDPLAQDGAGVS
The target of a further assay is T3, Adenosine receptor A1 (Homo sapiens, UniProt P30542).
T3 sequence (P30542 whole entry): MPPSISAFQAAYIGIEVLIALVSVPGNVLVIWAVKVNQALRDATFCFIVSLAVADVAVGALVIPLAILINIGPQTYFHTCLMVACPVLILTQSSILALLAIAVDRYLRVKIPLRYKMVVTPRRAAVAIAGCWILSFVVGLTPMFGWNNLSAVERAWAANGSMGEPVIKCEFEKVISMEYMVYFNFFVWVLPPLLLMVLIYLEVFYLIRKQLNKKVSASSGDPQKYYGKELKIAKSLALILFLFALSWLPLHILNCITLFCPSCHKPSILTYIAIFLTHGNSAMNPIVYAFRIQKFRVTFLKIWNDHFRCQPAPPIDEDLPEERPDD
The assay is described as follows: Displacement of [3H]CHA binding to Adenosine A1 receptor expressed in CHO cells. The class given is cell-based. The gist of the method:
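Human A1-transfected CHO membranes (adenosine deaminase-treated), 50 µg protein, incubated 120 min at 25 °C in 50 mM Tris HCl pH 7.4 with 1 nM [3H]-CHA and 6-8 agonist concentrations; nonspecific binding with 10 µM CHA. Filtration through GF/B filters, scintillation counting; Ki from IC50 via Cheng-Prusoff; geometric mean with confidence limits.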

Assay [3] concerns the target Adenosine receptors; A1 & A3 (Homo sapiens) (UniProt P30542+P0DMS8). In words: Ratio of binding affinity for Adenosine A1 and Adenosine A3 receptors. The class given is protein assay.
Assay [4] deals with Adenosine receptors; A2a & A3 (Homo sapiens) (UniProt P0DMS8+P29274). In words: Ratio of binding affinity for Adenosine A2A and Adenosine A3 receptors. The class given is protein assay. The gist of the method:
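Ki ratio of two competition binding assays on adenosine deaminase-treated membranes of CHO cells expressing human receptors (50 µg protein). […] A3: 1 nM [125I]-AB-MECA, 120 min, 4 °C, duplicates. Filtration read-out; Ki by Cheng-Prusoff.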

Assay [5] addresses T1, Adenosine receptor A3. In words: Displacement of [125I]AB-MECA binding to Adenosine A3 receptor expressed in CHO cells. The class given is cell-based.
Assay [6] addresses T2, Adenosine receptor A2a. In words: Inhibition of [3H]CGS-21680 binding to Adenosine A2A receptor expressed in CHO cells. The class given is cell-based. More on the design: concentration or dose not given beside the values. As to conditions: concentration not given here.

Molecules are shown by their SMILES.

This note sets out measurements from ChEMBL document CHEMBL1138800, “Synthesis and biological evaluation of novel N6-[4-(substituted)sulfonamidophenylcarbamoyl]adenosine-5'-uronamides as A3 adenosine receptor agonists” (J Med Chem, 2004).

A word on the IC50: it is the concentration that inhibits the measured activity by half. The Ki is the equilibrium dissociation constant of an inhibitor or competing ligand from its target. In general, inhibition refers to the percentage by which the read-out fell short of the control.

Chain of Adenosine receptors; A2a & A3 (Homo sapiens) (P29274 whole entry, looked up, one chain of several): as the sequence (P29274 whole entry) above

`CCNC(=O)[C@H]1O[C@@H](n2cnc3c(NC(=O)Nc4ccc(S(N)(=O)=O)cc4)ncnc32)C(O)C1O` (single isomer, unassigned): the IC50 on Adenosine receptor A3 [1] was 81 nM. For the same compound, the Ki on Adenosine receptor A2a [2] is 95.2 nM; on Adenosine receptor A1, 30.1 nM; at Adenosine receptor A3 [5], 14.8 nM. The Ratio in assay [3] came to 2.03; in assay [4], 6.43.
As to `CCNC(=O)[C@H]1OC(n2cnc3c(NC(=O)Nc4ccc(S(=O)(=O)NC5CCCC5)cc4)ncnc32)C(O)C1O` (single isomer, unassigned), the Ki at Adenosine receptor A2a [2] was > 1000 nM; on Adenosine receptor A1, 415 nM; at Adenosine receptor A3 [5], 24 nM. The compound further had an inhibition at Adenosine receptor A2a [6] of 19%. In assay [3], the Ratio stood at 17.3.
`CCCCCNS(=O)(=O)c1ccc(NC(=O)Nc2ncnc3c2ncn3C2O[C@H](C(=O)NCC)C(O)C2O)cc1` (single isomer, unassigned): the Ki at Adenosine receptor A2a [2] was > 1000 nM; on Adenosine receptor A1, 445 nM; on Adenosine receptor A3 [5], 80 nM. This compound had an inhibition at Adenosine receptor A2a [6] of 32%. The Ratio in assay [3] was found to be 5.56.
Take `CCNC(=O)[C@H]1OC(n2cnc3c(NC(=O)Nc4ccc(S(=O)(=O)NC5CCCCC5)cc4)ncnc32)C(O)C1O` (single isomer, unassigned): the Ki was > 1000 nM at Adenosine receptor A2a [2] and 350 nM at Adenosine receptor A1. Further, the inhibition at Adenosine receptor A2a [6] worked out at 25%.
`CCNC(=O)[C@H]1OC(n2cnc3c(NC(=O)Nc4ccc(S(=O)(=O)NC(C)(C)C)cc4)ncnc32)C(O)C1O` (single isomer, unassigned): the Ki is > 1000 nM on Adenosine receptor A2a [2], 250 nM on Adenosine receptor A1 and 20 nM on Adenosine receptor A3 [5]. The compound further registered an inhibition on Adenosine receptor A2a [6] of 32%. Moreover, the Ratio in assay [3] came out at 12.5.
With `CCNC(=O)[C@H]1OC(n2cnc3c(NC(=O)Nc4ccc(S(=O)(=O)N5CCCCC5)cc4)ncnc32)C(O)C1O` (single isomer, unassigned), on Adenosine receptor A2a [2], the Ki is > 1000 nM. The same compound had an inhibition on Adenosine receptor A2a [6] of 15%.
For `CCNC(=O)[C@H]1OC(n2cnc3c(NC(=O)Nc4ccc(S(=O)(=O)NC56CC7CC(CC(C7)C5)C6)cc4)ncnc32)C(O)C1O` (single isomer, unassigned), the values for the Ki on Adenosine receptor A2a [2], at Adenosine receptor A1 and on Adenosine receptor A3 [5] were > 1000 nM, 240 nM and 35 nM, respectively. For the same compound, on Adenosine receptor A2a [6], the inhibition was found to be 31%. Moreover, the Ratio in assay [3] was 7.5.
On to `CCNC(=O)[C@H]1OC(n2cnc3c(NC(=O)Nc4ccc(S(=O)(=O)N(CCCl)CCCl)cc4)ncnc32)C(O)C1O` (single isomer, unassigned), for which the values for the Ki on Adenosine receptor A2a [2], on Adenosine receptor A1 and on Adenosine receptor A3 [5] were > 1000 nM, 730 nM and 23 nM, respectively. The inhibition on Adenosine receptor A2a [6] was 27%. Also, the Ratio in assay [3] was determined as 31.7.
For `CCNC(=O)[C@H]1OC(n2cnc3c(NC(=O)Nc4ccc(S(=O)(=O)NCC)cc4)ncnc32)C(O)C1O` (single isomer, unassigned), in that order: > 1000 nM, 250 nM, 23 nM, 34% and 10.9.
For `CCNC(=O)[C@H]1OC(n2cnc3c(NC(=O)Nc4ccc(S(=O)(=O)N(C)C)cc4)ncnc32)C(O)C1O` (single isomer, unassigned), the Ki on Adenosine receptor A2a [2] is > 1000 nM; at Adenosine receptor A1, 280 nM. On Adenosine receptor A2a [6], this compound came in with an inhibition of 21%.
Regarding `CCNC(=O)[C@H]1OC(n2cnc3c(NC(=O)Nc4ccc(S(=O)(=O)N5CC=CC5)cc4)ncnc32)C(O)C1O` (single isomer, unassigned), the values for the Ki on Adenosine receptor A2a [2], on Adenosine receptor A1 and at Adenosine receptor A3 [5] were > 1000 nM, 250 nM and 19 nM, respectively. The compound further showed an inhibition at Adenosine receptor A2a [6] of 17%. Also, the Ratio in assay [3] turned out to be 13.2.
Regarding `CCNC(=O)[C@H]1OC(n2cnc3c(NC(=O)Nc4ccc(S(=O)(=O)N5CCCC5)cc4)ncnc32)C(O)C1O` (single isomer, unassigned), the Ki is > 1000 nM on Adenosine receptor A2a [2] and 22 nM at Adenosine receptor A3 [5]. Moreover, the inhibition at Adenosine receptor A2a [6] came out at 23%.
Consider `CCCN(CCC)S(=O)(=O)c1ccc(NC(=O)Nc2ncnc3c2ncn3C2O[C@H](C(=O)NCC)C(O)C2O)cc1` (single isomer, unassigned), for which the inhibition constant Ki at Adenosine receptor A2a [2] was > 1000 nM; at Adenosine receptor A1, 350 nM; at Adenosine receptor A3 [5] it was 14 nM. For the same compound, the inhibition on Adenosine receptor A2a [6] was 15%. Moreover, the Ratio in assay [3] was determined as 25.
As for `CCNC(=O)[C@H]1OC(n2cnc3c(NC(=O)Nc4ccc(S(=O)(=O)N5CCOCC5)cc4)ncnc32)C(O)C1O` (single isomer, unassigned), the Ki is > 1000 nM at Adenosine receptor A2a [2], 725 nM at Adenosine receptor A1 and 20 nM at Adenosine receptor A3 [5]. This compound also showed an inhibition on Adenosine receptor A2a [6] of 20%. Further, the Ratio in assay [3] stood at 36.2.
As for `CCNC(=O)[C@H]1OC(n2cnc3c(NC(=O)Nc4ccc(S(=O)(=O)Nc5ccc(OC)cc5)cc4)ncnc32)C(O)C1O` (single isomer, unassigned), the results for the Ki at Adenosine receptor A2a [2] and at Adenosine receptor A1 were > 1000 nM and 280 nM, respectively. Also, on Adenosine receptor A2a [6], the inhibition is 34%.
Take `CCNC(=O)[C@H]1OC(n2cnc3c(NC(=O)Nc4ccc(S(=O)(=O)N(CC)CC)cc4)ncnc32)C(O)C1O` (single isomer, unassigned): the Ki on Adenosine receptor A2a [2] was > 1000 nM. This compound returned an inhibition at Adenosine receptor A2a [6] of 28%.
`CCNC(=O)[C@H]1OC(n2cnc3c(NC(=O)Nc4ccc(S(=O)(=O)NCc5ccccc5)cc4)ncnc32)C(O)C1O` (single isomer, unassigned): the figures for the Ki at Adenosine receptor A2a [2] and on Adenosine receptor A1 were > 1000 nM and 300 nM, respectively. At Adenosine receptor A2a [6], this compound displayed an inhibition of 30%.
`C=CCN(C)S(=O)(=O)c1ccc(NC(=O)Nc2ncnc3c2ncn3C2O[C@H](C(=O)NCC)C(O)C2O)cc1` (single isomer, unassigned) came in with an IC50 at Adenosine receptor A3 [1] of 42 nM. For the same compound, the inhibition constant Ki is > 1000 nM at Adenosine receptor A2a [2] and 10 nM on Adenosine receptor A3 [5]. Further, on Adenosine receptor A2a [6], the inhibition was 10%.
Consider `CCCNS(=O)(=O)c1ccc(NC(=O)Nc2ncnc3c2ncn3C2O[C@H](C(=O)NCC)C(O)C2O)cc1` (single isomer, unassigned), for which the values for the Ki on Adenosine receptor A2a [2], at Adenosine receptor A1 and at Adenosine receptor A3 [5] were > 1000 nM, 290 nM and 25 nM, respectively. The compound also had an inhibition at Adenosine receptor A2a [6] of 31%. In addition, the Ratio in assay [3] turned out to be 11.6.
`C=CCN(CC=C)S(=O)(=O)c1ccc(NC(=O)Nc2ncnc3c2ncn3C2O[C@H](C(=O)NCC)C(O)C2O)cc1` (single isomer, unassigned) came in with an IC50 against Adenosine receptor A3 [1] of 65 nM. Also, the Ki at Adenosine receptor A2a [2] was > 1000 nM; on Adenosine receptor A1 it was 380 nM; at Adenosine receptor A3 [5] it was 10 nM. The inhibition on Adenosine receptor A2a [6] came to 15%. Also, in assay [3], the Ratio was 38.
At Adenosine receptor A2a [6], `CCNC(=O)[C@H]1OC(n2cnc3c(NC(=O)Nc4ccc(S(=O)(=O)N(C)C(C)C)cc4)ncnc32)C(O)C1O` (single isomer, unassigned) came in with an inhibition of 13%.
